Results: paper PMC7156834 (Cancer Science, 2020)
Where two headings read alike, the source gives them in different places. No end group written: not given here.

Tests used:
[1] = test system: human serum albumin (HSA); test: QCM response to human serum albumin-immobilized sensor chip; type: binding; conditions: QCM sensorgram, result in words
Summary of the method: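 Quartz crystal microbalance run with an HSA-immobilized sensor chip. Test compound added to the cuvette in successive portions, giving overall cuvette concentrations that start at 1 and 10 nmol L⁻¹. Frequency change recorded over time as the binding response.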

[2] = test system: cleaved caspase‐3 in MIA PaCa‐2 cells; test: Western blot of cleaved caspase-3, MIA PaCa-2; type: cell-based, human; conditions: even at 10 µmol L^−1, 48 h, vs untreated cells, n = 3
MCF‐10A cells = test: Cell proliferation assay; type: cell-based, human; conditions: MTT, 1, 10 or 100 µmol L^−1, 48 h
Summary of the method: (§1)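 Cells treated 48 h with test compound at 1, 10 or 100 µmol L⁻¹, or with 1% DMSO solvent alone. Culture media: MIA PaCa-2 in low-glucose DMEM with 10% FBS; MCF-10A in DMEM/F-12 with 5% horse serum, EGF, insulin and hydrocortisone. MTT added for 4 h, then cells lysed in DMSO. OD read at 570 nm (650 nm correction). Viability expressed relative to DMSO-treated cells (100%). Mean ± SD, n = 5–6; Kruskal-Wallis test with Dunn's post hoc test.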

MIA PaCa‐2 cells [3] = test: Flow cytometry, annexin V-FITC/PI apoptosis; type: cell-based, human; conditions: n = 3
[4] = test system: survivin in MDA‐MB‐231 cells; test: Western blot of survivin protein expression, MDA-MB-231; type: cell-based, human; conditions: 10 or 40 μmol L^−1, 48 h, vs vehicle control, n = 3
[5] = biological target: recombinant human survivin (Homo sapiens, UniProt O15392); test: Saturation binding assay of peptides to recombinant survivin protein; conditions: QCM sensorgram, result in words
Summary of the method: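 Quartz crystal microbalance. Recombinant human survivin (40 μg/mL) amide-coupled to the gold electrode of the sensor chip, with the chip soaked in buffer. 8 μL aliquots of test peptide solutions (10–256 μmol L⁻¹ as injected) added sequentially to the cuvette. Frequency change monitored over time. Kd derived by kinetic analysis using a one-binding-site model.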

[6] = test system: survivin in MIA PaCa‐2 cells; test: Western blot of survivin protein expression, MIA PaCa-2; type: cell-based, human; conditions: 40 µmol L^−1, 48 h, P = .366, without statistical significance, n = 3
MDA‐MB‐231 cells = test: Cell proliferation assay; type: cell-based, human; conditions: MTT, different concentrations, 48 h
MIA PaCa‐2 cells [7] = test: Cell proliferation assay; type: cell-based, human; conditions: MTT, different concentrations, 48 h
Summary of the method: as §1

[8] = biological target: T1, recombinant human survivin (human, UniProt O15392); test: quartz crystal microbalance
[9] = biological target: T1, recombinant human survivin; test: quartz crystal microbalance; remark: listed apart in the source

T1 sequence (O15392 whole entry): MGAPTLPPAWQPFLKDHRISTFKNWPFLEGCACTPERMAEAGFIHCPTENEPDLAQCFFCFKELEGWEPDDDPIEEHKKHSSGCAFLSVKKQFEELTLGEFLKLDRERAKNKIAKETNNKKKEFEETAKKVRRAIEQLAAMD
recombinant human survivin (Homo sapiens, UniProt O15392), sequence (O15392 whole entry): as above

Molecule: CSCC[C@H](NC(=O)[C@H](CC(C)C)NC(=O)[C@H](CCCCN)NC(=O)[C@H](CCC(N)=O)NC(=O)[C@H](CC(=O)O)NC(=O)CCCCCNC(=O)[C@@H](CCCNC(=N)N)NC(=O)[C@@H](CCCNC(=N)N)NC(=O)[C@@H](CCCNC(=N)N)NC(=O)[C@@H](CCCNC(=N)N)NC(=O)[C@@H](CCCNC(=N)N)NC(=O)[C@@H](CCCNC(=N)N)NC(=O)[C@@H](CCCNC(=N)N)NC(=O)[C@@H](CCCNC(=N)N)NC(=O)[C@@H](CCCNC(=N)N)NC(C)=O)C(=O)N[C@@H](CCC(=O)O)C(=O)N[C@@H](Cc1ccccc1)C(N)=O [r9‐INC16‐22]
- QCM response to HSA-immobilized sensor chip [1]: no significant response
- expression of cleaved caspase‐3 in MIA PaCa‐2 cells [2]: significantly increased
- antiproliferative effect on MCF‐10A cells (in words) (MCF‐10A cells): No marked antiproliferative effect
- early apoptosis rate (MIA PaCa‐2 cells [3]; MIA PaCa‐2, 10 μmol L^−1, 24 h): 52.4%
- late apoptosis and necrosis rate (MIA PaCa‐2 cells [3]; MIA PaCa‐2, 10 μmol L^−1, 24 h): 29.4%
- early apoptosis rate (MIA PaCa‐2 cells [3]; MIA PaCa‐2, 50 μmol L^−1, 24 h): 49.6%
- late apoptosis and necrosis rate (MIA PaCa‐2 cells [3]; MIA PaCa‐2, 50 μmol L^−1, 24 h): 44.2%
- protein expression level of survivin in MDA‐MB‐231 cells [4]: Neither the treatment with r9‐INC16‐22 at a concentration of 10 μmol L^−1 nor at 40 μmol L^−1 showed any significant decrease
- QCM response to survivin-immobilized sensor chip [5]: strongly responded to survivin in a dose‐dependent manner
- protein expression level of survivin in MIA PaCa‐2 cells [6]: apparently reduced the protein level

Molecule: Ac-rrrrrrrrr-ahx-QLDMFKE-NH2 [r9‐scINC16‐22]
- antiproliferative effect on MDA‐MB‐231 cells (in words) (MDA‐MB‐231 cells): no significant antiproliferative effect
- antiproliferative effect on MIA PaCa‐2 cells (in words) (MIA PaCa‐2 cells [7]): no significant antiproliferative effect
- QCM response to survivin-immobilized sensor chip [5]: negligible response

B1: INC_(27-34) (peptide)
peptide: DNKDLVWL-NH2
- Kd [8]: 255 nM

B2: INC_(23-30) (peptide)
peptide: LCNMDNKD-NH2
- Kd [8]: 117 nM

B3: INC_(39-47) (peptide)
peptide: EEAERMFTR-NH2
- Kd [8]: 135 nM

B4: INC_(31-38) (peptide)
peptide: LVWLEEIQ-NH2
- Kd [8]: 108 nM

B5: FITC-INC_(16-22) (peptide)
peptide: DQKLMEF
HELM: PEPTIDE1{[O=C1OC2(c3ccc(O)cc3Oc3cc(O)ccc32)c2ccc(NC(=S)[*:2])cc21].[O=C(CCCCCN[*:1])[*:2]].D.Q.K.L.M.E.F.[am]}$$$$V2.0
SMILES: CSCC[C@H](NC(=O)[C@H](CC(C)C)NC(=O)[C@H](CCCCN)NC(=O)[C@H](CCC(N)=O)NC(=O)[C@H](CC(=O)O)NC(=O)CCCCCNC(=S)Nc1ccc2c(c1)C(=O)OC21c2ccc(O)cc2Oc2cc(O)ccc21)C(=O)N[C@@H](CCC(=O)O)C(=O)N[C@@H](Cc1ccccc1)C(N)=O
- Kd [9]: 66 nM

B6: INC_(15-22) (peptide)
peptide: CDQKLMEF-NH2
- Kd [9]: 248 nM

B7: INC_(16-22) (peptide)
peptide: DQKLMEF-NH2
- Kd [8]: 91.4 nM

B8: scINC_(16-22) (peptide)
peptide: QLDMFKE-NH2
- Kd [9]: > 300 nM

B9: INC_(7-14) (peptide)
peptide: GPIHLLEL-NH2
- Kd [8]: 214 nM

B10: INC_(16-34) (peptide)
peptide: DQKLMEFLCNMDNKDLVWL-NH2
- Kd [9]: 160 nM
